Assay outcomes: PubChem, several laboratories
An excerpt weighted towards active compounds, which were near 3.6% of everything screened.
HSF1 inh: HSF1 inhibition; activity change, negative = inhibition, % at 7.5 µM (by protocol); NIH3T3-HGL HSE-luciferase, MG132-induced, luminescence 8 h; hits give low values; 0.77% of 300,000 active;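 active = more than half of replicate wells show activity change below -50%, luminescence cut by over half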;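 also: luciferase reports HSF-1 transcriptional activity via heat shock element; 0% = median of DMSO wells and -100% = zero luminescence signal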
PolyA inh: inhibitors of polyadenylation in S. cerevisiae; S. cerevisiae SKY197-pL101 polyadenylation reporter, beta-gal luminescence; efflux-impaired pdr1/pdr3 knockout yeast; score 100 = 6 SD above DMSO; activity score, % at 12 µM; 0.02% of 300,000 active;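 active = lowest replicate activity score at least 50, where 100 means six control SD above control mean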;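 also: yeast exposed to compound for 9 h at 30 °C; higher score means more reporter readthrough which indicates perturbed polyadenylation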
AHR act: human AHR activation | P35869 | AHR-responsive luciferase reporter cells, luminescence | activation, % at 5 µM | 2.5% of 320,000 active | AID 2796; in the data active = activation above about 47%;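 also: 0% = vehicle wells and 100% = reference agonist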
Target sequence (P35869 whole entry, looked up): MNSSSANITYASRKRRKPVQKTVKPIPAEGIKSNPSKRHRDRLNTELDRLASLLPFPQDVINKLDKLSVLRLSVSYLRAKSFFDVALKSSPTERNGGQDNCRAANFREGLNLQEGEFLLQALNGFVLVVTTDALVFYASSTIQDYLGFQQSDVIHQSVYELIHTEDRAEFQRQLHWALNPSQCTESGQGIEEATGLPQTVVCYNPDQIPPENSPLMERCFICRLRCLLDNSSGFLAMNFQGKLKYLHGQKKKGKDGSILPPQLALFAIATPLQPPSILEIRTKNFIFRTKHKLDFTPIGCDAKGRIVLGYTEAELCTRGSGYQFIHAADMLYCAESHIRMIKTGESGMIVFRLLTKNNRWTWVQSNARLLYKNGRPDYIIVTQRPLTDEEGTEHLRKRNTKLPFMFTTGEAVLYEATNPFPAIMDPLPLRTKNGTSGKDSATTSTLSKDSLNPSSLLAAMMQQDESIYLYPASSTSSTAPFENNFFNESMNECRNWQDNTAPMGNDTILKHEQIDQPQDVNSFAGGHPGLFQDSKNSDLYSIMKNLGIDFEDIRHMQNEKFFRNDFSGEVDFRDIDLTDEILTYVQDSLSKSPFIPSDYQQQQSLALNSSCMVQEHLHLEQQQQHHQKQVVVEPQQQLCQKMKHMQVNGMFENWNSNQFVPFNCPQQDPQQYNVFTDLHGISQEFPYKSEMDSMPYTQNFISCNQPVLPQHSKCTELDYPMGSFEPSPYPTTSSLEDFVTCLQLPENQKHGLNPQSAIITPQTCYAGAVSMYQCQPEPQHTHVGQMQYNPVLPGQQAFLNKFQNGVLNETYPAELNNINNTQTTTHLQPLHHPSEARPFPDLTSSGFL
STAT3 activator: STAT3 signaling activation; U3A cells, IL-6 STAT3-luciferase reporter, luminescence; 100% = signal with IL-6 EC80 alone; activation (% of control), % at 5.6 µM; 0.91% of 190,000 active;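 active = activation above the screen-wide mean of compound activation plus 3 SD, cut at about 130% in these data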;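 also: 0% = background luminescence of wells with medium and substrate only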
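Material: human STAT1-deficient U3A cells with stable STAT3-luciferase reporter / Probe or stimulus: IL-6 stimulus at 33 ng/mL final / Schedule: 1 h compound pre-exposure, 6 h IL-6 stimulation, 37 °C / Technique: luminescence / Read-out basis: percent of IL-6-only median luminescence / Control set: IL-6-only high control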
PERK inhibitor: human PERK inhibition, primary cell-based screen. 0.17% of 220,000 active. inhibition, % at 5.6 µM. Q9NZJ5. CHO PERK-DD fusion, SEAP luminescence translation reporter;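 active = inhibition above the mean inhibition of all tested compounds plus 3 SD, set separately per screening campaign, cut at about 2.9% in these data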;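 also: PERK kinase domain activated by AP20187 dimerizer at 100 nM; 0% = DMSO with dimerizer and 100% = rapamycin at 8.4 µM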
Hsp70 activator: switches on Hsp70 transcription | HeLa Hsp70 promoter luciferase reporter, luminescence; scaled: vehicle 0, proteasome-inhibitor control 100% | 0.04% of 200,000 active | activation, % at 10 µM;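 active = activation above the mean across all tested compounds plus 3 SD, cutoff set per campaign, cut at about 5.5% in these data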;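 also: 100% = MG132 at 30 µM as the positive control and 0% = DMSO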
* marks the source's active call; other numbers are inactive results; u = inconclusive; x = no result shown.

SMILES	HSF1 inh	PolyA inh	AHR act	STAT3 activator	PERK inhibitor	Hsp70 activator
CCOc1ccc(S(=O)(=O)N2CN(c3cccc(C(C)=O)c3)c3nc4ccccc4nc32)cc1	x	x	56*	x	x	x
CCN(CC)C(=O)Oc1ccc(Br)cc1C(=O)Nc1ccc(F)cc1F	38	4	89*	x	0	x
Cc1ccc2nc(-c3ccc(SCC(=O)Nc4nc(C)cs4)nc3)[nH]c2c1	46	-5	67*	111	0	0
Cc1cc(C)nc(-n2cc(C(=O)c3cc(F)ccc3O)cn2)n1	5	-1	53*	92	0	0
CC(=O)Oc1c(C)cc(O)c2ccccc12	1	8	14	127	1	0
CCc1ccc2c(CN3CCc4cc(OC)c(OC)cc4C3)cc(=O)oc2c1	2	-7	74*	131	0	0
O=C(Nc1cccnc1)c1ccc2snnc2c1	4	7	27	100	0	0
CCN1CCN(c2ccccc2NC(=O)c2ccc(-n3cccn3)cc2)CC1	x	x	11	x	x	x
Cc1ccc(NC(=O)COC(=O)[C@@H]2CC(O)CN2S(=O)(=O)c2ccc3c(c2)OCCO3)cc1 (stereo partly specified)	x	x	3	x	x	x
COc1cc(-c2nc(-c3ccccc3)c(-c3cccs3)[nH]2)cc(OC)c1OC	20	-14	70*	100	-1	0
Cc1cccc(N2CC(C(=O)Nc3nnc(SCC(=O)NCC4CCCO4)s3)CC2=O)c1 (stereo unspecified)	-1	-9	2	x	x	x
COc1ccccc1Nc1nc(-c2sc(N)nc2C)cs1	2	-5	24	x	x	x
Cc1csc(=O)n1CC(=O)OCC(=O)NCc1ccc(Cl)cc1Cl	-2	15	-1	x	x	x
COc1cccc(NC(=O)C2C3C=CC(C3)C2C(=O)O)c1 (stereo unspecified)	-14	-6	-2	x	x	x
COCCCN(Cc1ccco1)C(=O)CSc1nc2ncccc2[nH]1	-55*	8	3	x	x	x
O=c1[nH]c2cc3c(cc2cc1CN(Cc1cccnc1)C(=S)NCc1ccco1)OCO3	-1	-6	66*	98	-1	0
C=CCn1c(N)c(-c2nc3ccccc3n2C)sc1=S	-7	-13	15	87	1	0
COc1ccc(Nc2cc(C)c3c(O)cccc3n2)cc1	13	-8	1	x	1	x
CCc1nnc(NC(=O)c2nc(S(=O)(=O)Cc3cccc(C)c3)ncc2Cl)s1	-65*	-11	1	x	x	x
CN(C)c1ccc(Nc2cc(Cl)ncn2)cc1	5	-23	73*	x	x	x
Clc1ccc(Nc2nc(-c3ccncc3)cs2)cc1	5	3	23	123	0	0
CCOc1ccc(NC(=O)CN(C)C(=O)COc2cccc3c2OC(C)(C)C3)cc1OCC	x	x	1	x	x	x
Cc1ccc(S(=O)(=O)Nc2c(C)nc3nc(C)[nH]n3c2=O)c(C)c1	-7	-11	0	x	x	x
Cn1c(N)c(C(=O)Nc2ccc(-c3ccccc3)cc2)sc1=S	-52*	-2	2	x	-1	x
Cc1ccc(C2=NN=C(NC(=O)CSc3nc(C)cc(C)n3)SC2)cc1	-3	23	37	97	0	0
SMILES	HSF1 inh	PolyA inh	AHR act	STAT3 activator	PERK inhibitor	Hsp70 activator
COc1ccc(-c2cccc(NC(=O)c3ccc4c(c3)OCO4)c2)nn1	-2	5	65*	x	x	x
CC1CN2C(c3ccc(Cl)cc3)=CSC2=N1 (stereo unspecified)	-4	3	17	x	x	x
CCN(CC)c1ccc(S(=O)(=O)N2CCCCC2)cc1NC(=O)CN1C(=O)NC2(CCCC2)C1=O	7	20	-2	x	x	x
Fc1ccc(/C=N/Nc2nc3ccccc3[nH]2)cc1F	64	-22	49*	94	0	0
O=C(c1cnn(-c2cccc(F)c2)c1)c1ccccc1O	4	-9	5	x	x	x
Cc1cc(-c2n[nH]c(=S)n2/N=C/c2ccccc2[N+](=O)[O-])n[nH]1	-15	5	48*	79	1	0
O=C(c1ccc(-c2cccc(C(F)(F)F)c2)o1)N1CCCC(C(F)(F)F)C1 (stereo unspecified)	12	1	4	x	x	x
O=C1c2ccccc2-c2nc3ncnn3c(-c3ccccc3Cl)c21	0	7	56*	106	0	0
N=c1n(CCN2CCOCC2)c2ccccc2n1CC(=O)c1ccc(Cl)c(Cl)c1	5	12	91*	128	-2	0
Cc1c(C(=O)NCc2ccccn2)oc2ccc(Br)cc12	24	-16	48*	x	x	x
CS(=O)(=O)c1ccc(Cl)c(NC(=O)C2CCN(S(=O)(=O)c3cccs3)CC2)c1	x	x	0	x	x	x
CC(C)CC1c2[nH]c3ccccc3c2CCN1C(=O)c1cnccn1 (stereo unspecified)	12	7	16	171*	0	0
COc1ccc(-n2c(-c3ccc(F)cc3)cnc2SCC(=O)NCc2ccco2)cc1	-54*	13	2	94	0	0
O=C(CNCCc1ccccc1)N1CCc2ccccc2C1	-5	-3	44	110	0	0
CCCC1C(C(=O)OCC)=C(C)NC(C)=C1C(=O)OCC	4	-6	57*	100	-1	0
O=C(O)CNc1nc(-c2ccccc2)nc2c1oc1ccccc12	-13	0	21	x	1	x
CCCCN(C)CCNC(=O)c1cc2c(-c3cccc(OC)c3)nn(C)c2s1	-8	-7	16	x	x	x
COc1cc(C(=O)COC(=O)c2ccncc2)cc(OC)c1OC	x	x	3	x	x	x
CCOC(=O)N/N=C(\CCC(=O)O)c1cccs1	-4	u	6	x	3.0*	x
CCn1cc(-c2ccccc2)c(C(=O)O)c1-c1ccc(OC)cc1	-7	-11	58*	x	x	x
Nc1ccc2oc(-c3cccc4ccccc34)nc2c1	-1	15	53*	88	0	-1
CCOC(=O)C1CCN(C(=O)CCS(=O)(=O)c2ccc3c(c2)CC(C)N3C(=O)CC)CC1 (stereo unspecified)	-62*	-5	-5	102	0	0
COc1cc(-c2nc3ccccn3c2/N=C/c2cc(OC)c(O)cc2Cl)ccc1O	-6	-14	18	78	2	0
O=C(NCc1ccc(C(=O)O)cc1)OCc1ccccc1	-54*	19	1	108	1	0
COc1ccc(CCC(=O)NCc2cn3ccccc3n2)cc1	-2	3	3	x	0	x
COc1ccc(C(=O)Nc2ccccc2C(=O)Nc2cc(C)ccn2)cc1	14	-6	56*	x	x	x
COc1cc(-c2noc(-c3cccs3)n2)cc(OC)c1OC	13	4	48*	89	0	0
